According to ChEMBL document CHEMBL5058577, “EUbOPEN Chemogenomics Library 2 (Multiplex)” (2022):

System: Fibroblast
Test: Multiplex assay against human fibroblast
Type: toxicity, cell-based
In short: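 At seeding, live cells were stained with Hoechst33342, BioTracker Green Microtubule Cytoskeleton Dye, MitoTracker Red and Annexin V Alexa Fluor 680. After compound addition they were imaged on a CQ1 microscope at 37°C and 5% CO2, and CellPathfinder machine-learning gating sorted them into Hoechst high-intensity objects or normal cells, with normal cells further split into healthy, pyknosed or fragmented nuclei and pyknosed cells into mitotic or apoptotic. Tubulin, mitochondrial-mass and membrane-permeability phenotypes are given as per cents of cells with healthy nuclei.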

[1] = 12 h, 1 µM, compound concentration 1 uM, replicate 1
[2] = 12 h, 1 µM, compound concentration 1 uM, replicate 2
[3] = 12 h, 10 µM, compound concentration 10 uM, replicate 1
[4] = 12 h, 10 µM, compound concentration 10 uM, replicate 2
[5] = 24 h, 1 µM, compound concentration 1 uM, replicate 1
[6] = 24 h, 1 µM, compound concentration 1 uM, replicate 2
[7] = 24 h, 10 µM, compound concentration 10 uM, replicate 1
[8] = 24 h, 10 µM, compound concentration 10 uM, replicate 2
[9] = 48 h, 1 µM, compound concentration 1 uM, replicate 1
[10] = 48 h, 1 µM, compound concentration 1 uM, replicate 2
[11] = 48 h, 10 µM, compound concentration 10 uM, replicate 1
[12] = 48 h, 10 µM, compound concentration 10 uM, replicate 2

COc1c(C)cc(NC(=O)c2nn(Cc3ccc(F)cc3)c3c2CN(C(=O)c2ccc[nH]2)C[C@]3(C)C(N)=O)cc1C
Population Apoptotic (%) [1]: 42%
Population Fragmented Nuclei (%) [1]: 21%
Population Healthy Nuclei (%) [1]: 58%
Population Hoechst High Intensity Objects (%) [1]: 2%
Population Membrane Permeable-Phenotype (%) [1]: 1%
Population Mitochondria Different-Phenotype (%) [1]: 18%
Population Mitotic Cells (%) [1]: 57%
Population Normal (%) [1]: 97%
Population Pyknosed Nuclei (%) [1]: 20%
Population Tubulin-Different-Phenotype (%) [1]: 64%
Total Cell Count [1]: 95
Population Apoptotic (%) [2]: 46%
Population Fragmented Nuclei (%) [2]: 16%
Population Healthy Nuclei (%) [2]: 51%
Population Hoechst High Intensity Objects (%) [2]: 3%
Population Membrane Permeable-Phenotype (%) [2]: 6%
Population Mitochondria Different-Phenotype (%) [2]: 11%
Population Mitotic Cells (%) [2]: 53%
Population Normal (%) [2]: 96%
Population Pyknosed Nuclei (%) [2]: 31%
Population Tubulin-Different-Phenotype (%) [2]: 72%
Total Cell Count [2]: 86
Population Apoptotic (%) [3]: 47%
Population Fragmented Nuclei (%) [3]: 12%
Population Healthy Nuclei (%) [3]: 58%
Population Hoechst High Intensity Objects (%) [3]: 1%
Population Membrane Permeable-Phenotype (%) [3]: 0%
Population Mitochondria Different-Phenotype (%) [3]: 25%
Population Mitotic Cells (%) [3]: 52%
Population Normal (%) [3]: 98%
Population Pyknosed Nuclei (%) [3]: 29%
Population Tubulin-Different-Phenotype (%) [3]: 90%
Total Cell Count [3]: 166
Population Apoptotic (%) [4]: 52%
Population Fragmented Nuclei (%) [4]: 29%
Population Healthy Nuclei (%) [4]: 38%
Population Hoechst High Intensity Objects (%) [4]: 2%
Population Membrane Permeable-Phenotype (%) [4]: 6%
Population Mitochondria Different-Phenotype (%) [4]: 30%
Population Mitotic Cells (%) [4]: 47%
Population Normal (%) [4]: 97%
Population Pyknosed Nuclei (%) [4]: 32%
Total Cell Count [4]: 115
Population Apoptotic (%) [5]: 66%
Population Fragmented Nuclei (%) [5]: 25%
Population Healthy Nuclei (%) [5]: 61%
Population Hoechst High Intensity Objects (%) [5]: 3%
Population Membrane Permeable-Phenotype (%) [5]: 1%
Population Mitochondria Different-Phenotype (%) [5]: 17%
Population Mitotic Cells (%) [5]: 33%
Population Normal (%) [5]: 96%
Population Pyknosed Nuclei (%) [5]: 12%
Population Tubulin-Different-Phenotype (%) [5]: 45%
Total Cell Count [5]: 96
Population Apoptotic (%) [6]: 48%
Population Fragmented Nuclei (%) [6]: 31%
Population Healthy Nuclei (%) [6]: 38%
Population Hoechst High Intensity Objects (%) [6]: 6%
Population Membrane Permeable-Phenotype (%) [6]: 8%
Population Mitotic Cells (%) [6]: 51%
Population Normal (%) [6]: 93%
Population Pyknosed Nuclei (%) [6]: 30%
Population Tubulin-Different-Phenotype (%) [6]: 67%
Total Cell Count [6]: 95
Population Apoptotic (%) [7]: 65%
Population Fragmented Nuclei (%) [7]: 14%
Population Healthy Nuclei (%) [7]: 64%
Population Hoechst High Intensity Objects (%) [7]: 3%
Population Membrane Permeable-Phenotype (%) [7]: 0%
Population Mitochondria Different-Phenotype (%) [7]: 47%
Population Mitotic Cells (%) [7]: 34%
Population Normal (%) [7]: 96%
Population Pyknosed Nuclei (%) [7]: 20%
Population Tubulin-Different-Phenotype (%) [7]: 90%
Total Cell Count [7]: 159
Population Apoptotic (%) [8]: 43%
Population Fragmented Nuclei (%) [8]: 30%
Population Healthy Nuclei (%) [8]: 47%
Population Hoechst High Intensity Objects (%) [8]: 4%
Population Membrane Permeable-Phenotype (%) [8]: 8%
Population Mitochondria Different-Phenotype (%) [8]: 26%
Population Mitotic Cells (%) [8]: 56%
Population Normal (%) [8]: 95%
Population Pyknosed Nuclei (%) [8]: 21%
Population Tubulin-Different-Phenotype (%) [8]: 82%
Total Cell Count [8]: 110
Population Apoptotic (%) [9]: 87%
Population Fragmented Nuclei (%) [9]: 29%
Population Healthy Nuclei (%) [9]: 61%
Population Hoechst High Intensity Objects (%) [9]: 7%
Population Membrane Permeable-Phenotype (%) [9]: 0%
Population Mitochondria Different-Phenotype (%) [9]: 10%
Population Mitotic Cells (%) [9]: 12%
Population Normal (%) [9]: 92%
Population Pyknosed Nuclei (%) [9]: 8%
Population Tubulin-Different-Phenotype (%) [9]: 45%
Total Cell Count [9]: 99
Population Apoptotic (%) [10]: 70%
Population Fragmented Nuclei (%) [10]: 34%
Population Healthy Nuclei (%) [10]: 45%
Population Hoechst High Intensity Objects (%) [10]: 5%
Population Membrane Permeable-Phenotype (%) [10]: 10%
Population Mitotic Cells (%) [10]: 29%
Population Normal (%) [10]: 94%
Population Pyknosed Nuclei (%) [10]: 19%
Population Tubulin-Different-Phenotype (%) [10]: 69%
Total Cell Count [10]: 91
Population Apoptotic (%) [11]: 60%
Population Fragmented Nuclei (%) [11]: 22%
Population Healthy Nuclei (%) [11]: 60%
Population Hoechst High Intensity Objects (%) [11]: 4%
Population Membrane Permeable-Phenotype (%) [11]: 0%
Population Mitochondria Different-Phenotype (%) [11]: 54%
Population Mitotic Cells (%) [11]: 39%
Population Normal (%) [11]: 95%
Population Pyknosed Nuclei (%) [11]: 17%
Population Tubulin-Different-Phenotype (%) [11]: 92%
Total Cell Count [11]: 166
Population Apoptotic (%) [12]: 77%
Population Fragmented Nuclei (%) [12]: 41%
Population Healthy Nuclei (%) [12]: 51%
Population Hoechst High Intensity Objects (%) [12]: 2%
Population Membrane Permeable-Phenotype (%) [12]: 3%
Population Mitochondria Different-Phenotype (%) [12]: 16%
Population Mitotic Cells (%) [12]: 22%
Population Normal (%) [12]: 97%
Population Pyknosed Nuclei (%) [12]: 7%
Population Tubulin-Different-Phenotype (%) [12]: 75%
Total Cell Count [12]: 122

COc1cc(NC(=O)CCN2CCC(OC(=O)Nc3ccccc3-c3ccccc3)CC2)c(Cl)cc1CNC[C@H](O)c1ccc(O)c2[nH]c(=O)ccc12 [BATEFENTEROL]
Population Apoptotic (%) [1]: 53%
Population Fragmented Nuclei (%) [1]: 25%
Population Healthy Nuclei (%) [1]: 58%
Population Hoechst High Intensity Objects (%) [1]: 2%
Population Membrane Permeable-Phenotype (%) [1]: 0%
Population Mitochondria Different-Phenotype (%) [1]: 13%
Population Mitotic Cells (%) [1]: 46%
Population Normal (%) [1]: 97%
Population Pyknosed Nuclei (%) [1]: 15%
Population Tubulin-Different-Phenotype (%) [1]: 42%
Total Cell Count [1]: 181
Population Apoptotic (%) [2]: 37%
Population Healthy Nuclei (%) [2]: 54%
Population Hoechst High Intensity Objects (%) [2]: 3%
Population Membrane Permeable-Phenotype (%) [2]: 3%
Population Mitochondria Different-Phenotype (%) [2]: 7%
Population Mitotic Cells (%) [2]: 62%
Population Normal (%) [2]: 96%
Population Pyknosed Nuclei (%) [2]: 20%
Population Tubulin-Different-Phenotype (%) [2]: 50%
Total Cell Count [2]: 124
Population Apoptotic (%) [3]: 46%
Population Fragmented Nuclei (%) [3]: 24%
Population Healthy Nuclei (%) [3]: 59%
Population Hoechst High Intensity Objects (%) [3]: 2%
Population Membrane Permeable-Phenotype (%) [3]: 0%
Population Mitochondria Different-Phenotype (%) [3]: 22%
Population Mitotic Cells (%) [3]: 53%
Population Normal (%) [3]: 97%
Population Pyknosed Nuclei (%) [3]: 16%
Population Tubulin-Different-Phenotype (%) [3]: 63%
Total Cell Count [3]: 199
Population Apoptotic (%) [4]: 41%
Population Fragmented Nuclei (%) [4]: 44%
Population Healthy Nuclei (%) [4]: 41%
Population Membrane Permeable-Phenotype (%) [4]: 1%
Population Mitochondria Different-Phenotype (%) [4]: 23%
Population Mitotic Cells (%) [4]: 58%
Population Pyknosed Nuclei (%) [4]: 13%
Population Tubulin-Different-Phenotype (%) [4]: 84%
Total Cell Count [4]: 128
Population Apoptotic (%) [5]: 55%
Population Fragmented Nuclei (%) [5]: 21%
Population Healthy Nuclei (%) [5]: 62%
Population Hoechst High Intensity Objects (%) [5]: 1%
Population Membrane Permeable-Phenotype (%) [5]: 0%
Population Mitochondria Different-Phenotype (%) [5]: 7%
Population Mitotic Cells (%) [5]: 44%
Population Normal (%) [5]: 98%
Population Pyknosed Nuclei (%) [5]: 15%
Population Tubulin-Different-Phenotype (%) [5]: 39%
Total Cell Count [5]: 174
Population Apoptotic (%) [6]: 50%
Population Fragmented Nuclei (%) [6]: 26%
Population Healthy Nuclei (%) [6]: 59%
Population Hoechst High Intensity Objects (%) [6]: 2%
Population Membrane Permeable-Phenotype (%) [6]: 3%
Population Mitochondria Different-Phenotype (%) [6]: 10%
Population Mitotic Cells (%) [6]: 50%
Population Normal (%) [6]: 97%
Population Pyknosed Nuclei (%) [6]: 14%
Population Tubulin-Different-Phenotype (%) [6]: 57%
Total Cell Count [6]: 131
Population Apoptotic (%) [7]: 51%
Population Fragmented Nuclei (%) [7]: 35%
Population Healthy Nuclei (%) [7]: 53%
Population Hoechst High Intensity Objects (%) [7]: 0%
Population Membrane Permeable-Phenotype (%) [7]: 0%
Population Mitochondria Different-Phenotype (%) [7]: 34%
Population Mitotic Cells (%) [7]: 48%
Population Normal (%) [7]: 99%
Population Pyknosed Nuclei (%) [7]: 11%
Population Tubulin-Different-Phenotype (%) [7]: 63%
Total Cell Count [7]: 247
Population Apoptotic (%) [8]: 81%
Population Fragmented Nuclei (%) [8]: 46%
Population Healthy Nuclei (%) [8]: 45%
Population Hoechst High Intensity Objects (%) [8]: 1%
Population Membrane Permeable-Phenotype (%) [8]: 1%
Population Mitochondria Different-Phenotype (%) [8]: 14%
Population Mitotic Cells (%) [8]: 18%
Population Normal (%) [8]: 98%
Population Pyknosed Nuclei (%) [8]: 8%
Population Tubulin-Different-Phenotype (%) [8]: 80%
Total Cell Count [8]: 136
Population Apoptotic (%) [9]: 62%
Population Fragmented Nuclei (%) [9]: 23%
Population Healthy Nuclei (%) [9]: 54%
Population Hoechst High Intensity Objects (%) [9]: 3%
Population Membrane Permeable-Phenotype (%) [9]: 0%
Population Mitochondria Different-Phenotype (%) [9]: 18%
Population Mitotic Cells (%) [9]: 37%
Population Normal (%) [9]: 96%
Population Pyknosed Nuclei (%) [9]: 22%
Population Tubulin-Different-Phenotype (%) [9]: 53%
Total Cell Count [9]: 185
Population Apoptotic (%) [10]: 66%
Population Fragmented Nuclei (%) [10]: 29%
Population Healthy Nuclei (%) [10]: 56%
Population Membrane Permeable-Phenotype (%) [10]: 4%
Population Mitochondria Different-Phenotype (%) [10]: 14%
Population Mitotic Cells (%) [10]: 33%
Population Pyknosed Nuclei (%) [10]: 14%
Population Tubulin-Different-Phenotype (%) [10]: 70%
Total Cell Count [10]: 130
Population Apoptotic (%) [11]: 74%
Population Fragmented Nuclei (%) [11]: 22%
Population Healthy Nuclei (%) [11]: 54%
Population Hoechst High Intensity Objects (%) [11]: 1%
Population Membrane Permeable-Phenotype (%) [11]: 0%
Population Mitochondria Different-Phenotype (%) [11]: 45%
Population Mitotic Cells (%) [11]: 25%
Population Normal (%) [11]: 98%
Population Pyknosed Nuclei (%) [11]: 22%
Population Tubulin-Different-Phenotype (%) [11]: 77%
Total Cell Count [11]: 213
Population Apoptotic (%) [12]: 88%
Population Fragmented Nuclei (%) [12]: 45%
Population Healthy Nuclei (%) [12]: 48%
Population Hoechst High Intensity Objects (%) [12]: 0%
Population Membrane Permeable-Phenotype (%) [12]: 1%
Population Mitochondria Different-Phenotype (%) [12]: 15%
Population Mitotic Cells (%) [12]: 11%
Population Normal (%) [12]: 99%
Population Pyknosed Nuclei (%) [12]: 6%
Population Tubulin-Different-Phenotype (%) [12]: 76%
Total Cell Count [12]: 144
